What all share (type): functional
For one experiment, the system named is Enterococcus faecium. The experiment can be described thus: Antibacterial activity against Enterococcus faecium ATCC 35667 after overnight incubation by broth dilution method. In short, it runs like this: (§1)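 CLSI broth microdilution MIC. Compounds dissolved in methanol, diluted to working solution in Brain Heart Infusion broth. Organisms recovered in broth 18–24 h at 37 °C, 5% CO2; inoculum from colonies suspended in saline. Test range 0.016–32 (final), incubated 24 h at 37 °C. MIC taken as the lowest concentration inhibiting visible growth. Run in duplicate with drug-free and solvent-blank columns; final methanol 1.25%.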
Background: Dilution methods test growth across graded concentrations, often in twofold steps.

For the next experiment, the system named is Enterococcus faecalis. The experiment in a line: Antibacterial activity against Enterococcus faecalis ATCC 29212 after overnight incubation by broth dilution method. In a few lines:
as §1

Experiment [1] concerns Staphylococcus aureus. The experiment in a line: Antibacterial activity against Staphylococcus aureus ATCC 29213 after overnight incubation by broth dilution method. In a few lines: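 CLSI broth microdilution MIC. Compounds dissolved in methanol, diluted to working solution in Mueller-Hinton broth. Strain recovered in broth 18–24 h at 37 °C, 5% CO2; colonies suspended in saline for inoculum. Final test range 0.016–32, plates incubated 24 h at 37 °C. MIC read as the lowest concentration preventing visible growth. Duplicates, with drug-free and solvent-blank columns; final methanol 1.25%.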

In experiment [2] the test system is Staphylococcus aureus. The experiment in a line: Antibacterial activity against methicillin-resistant Staphylococcus aureus ATCC 43300 after overnight incubation by broth dilution method. In a few lines:
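CLSI broth dilution MIC in Mueller-Hinton broth. Compounds were dissolved in methanol, diluted in broth, and tested over a two-fold range, with final methanol 1.25% in the top well. Inoculum was colonies in saline after 18–24 h growth at 37 °C in 5% CO2. Plates ran 24 h at 37 °C. MIC was the lowest concentration preventing visible growth. Duplicate wells, drug-free and solvent controls.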

Experiment [3] concerns Staphylococcus aureus. The experiment in a line: Antibacterial activity against methicillin-resistant Staphylococcus aureus ATCC 43300 infected in neutropenic mouse assessed as mouse survival rate at 40 mg/kg, iv administered 1 hr post infection relative to control. To be noted: ATCC 43300, iv. In short, it runs like this:
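Female ICR mice (23–25 g) were made neutropenic with cyclophosphamide ip, 150 mg/kg 4 days and 100 mg/kg 1 day before infection. They were infected ip with 0.5 mL of ~10⁷ CFU/mL MRSA, then given compound iv at 40 mg/kg 1 h post-infection, with tiamulin given the same way as comparator. 10 mice per group; survival recorded.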

These results are taken from ChEMBL document CHEMBL3994615, “Design, synthesis and antibacterial evaluation of novel pleuromutilin derivatives possessing piperazine linker” (2017).

SMILES strings stand for the structures. ≈ marks a conversion by molar mass, not a printed value.

As usually defined, the MIC is the lowest concentration found to suppress growth. High values mean a need for much substance, low ones inhibition by little substance. In the case of `C=C[C@]1(C)C[C@@H](OC(=O)CN2CCN(C(=O)CN3CCN(c4ccccc4[N+](=O)[O-])CC3)CC2)[C@]2(C)[C@H](C)CC[C@]3(CCC(=O)[C@H]32)[C@@H](C)[C@@H]1O`, the MIC was greater than 32 µg/mL against Enterococcus faecium, 2 µg/mL (≈ 2.88 µM) against Enterococcus faecalis, 0.0625 µg/mL (≈ 0.0901 µM) in the experiment on Staphylococcus aureus [1] and 0.0625 µg/mL (≈ 0.0901 µM) in the experiment with Staphylococcus aureus [2].
For the compound `C=C[C@]1(C)C[C@@H](OC(=O)CN2CCN(C(=O)CN3CCN(c4ccc(O)cc4)CC3)CC2)[C@]2(C)[C@H](C)CC[C@]3(CCC(=O)[C@H]32)[C@@H](C)[C@@H]1O`, the minimal inhibitory concentration (MIC) in the experiment on Enterococcus faecium was greater than 32 µg/mL; in the experiment on Enterococcus faecalis, 8 µg/mL (≈ 12 µM); against Staphylococcus aureus [1] it was 2 µg/mL (≈ 3.01 µM); in the experiment on Staphylococcus aureus [2], 1 µg/mL (≈ 1.5 µM).
For `C=C[C@]1(C)C[C@@H](OC(=O)CN2CCN(C(=O)CN3CCN(c4ccccc4OC)CC3)CC2)[C@]2(C)[C@H](C)CC[C@]3(CCC(=O)[C@H]32)[C@@H](C)[C@@H]1O`, the MIC was greater than 32 µg/mL in the experiment on Enterococcus faecium, 4 µg/mL (≈ 5.89 µM) against Enterococcus faecalis, 0.5 µg/mL (≈ 0.736 µM) against Staphylococcus aureus [1] and 0.5 µg/mL (≈ 0.736 µM) against Staphylococcus aureus [2].
For `C=C[C@]1(C)C[C@@H](OC(=O)CN2CCN(C(=O)CN3CCN(c4cccc(C)c4)CC3)CC2)[C@]2(C)[C@H](C)CC[C@]3(CCC(=O)[C@H]32)[C@@H](C)[C@@H]1O`, the MIC is greater than 32 µg/mL against Enterococcus faecium, 4 µg/mL (≈ 6.03 µM) against Enterococcus faecalis, 0.5 µg/mL (≈ 0.754 µM) in the experiment with Staphylococcus aureus [1] and 0.25 µg/mL (≈ 0.377 µM) against Staphylococcus aureus [2].
In the same order, the values of `C=C[C@]1(C)C[C@@H](OC(=O)CN2CCN(C(=O)CN3CCN(c4ccccc4O)CC3)CC2)[C@]2(C)[C@H](C)CC[C@]3(CCC(=O)[C@H]32)[C@@H](C)[C@@H]1O` are greater than 32 µg/mL, 2 µg/mL (≈ 3.01 µM), 1 µg/mL (≈ 1.5 µM) and 0.5 µg/mL (≈ 0.752 µM).
Regarding `C=C[C@]1(C)C[C@@H](OC(=O)CN2CCN(C(=O)CN3CCN(c4cccc([N+](=O)[O-])c4)CC3)CC2)[C@]2(C)[C@H](C)CC[C@]3(CCC(=O)[C@H]32)[C@@H](C)[C@@H]1O`, the MIC is greater than 32 µg/mL in the experiment on Enterococcus faecium, 2 µg/mL (≈ 2.88 µM) against Enterococcus faecalis, 0.25 µg/mL (≈ 0.36 µM) in the experiment with Staphylococcus aureus [1] and 0.0625 µg/mL (≈ 0.0901 µM) against Staphylococcus aureus [2].
Turning to `C=C[C@]1(C)C[C@@H](OC(=O)CN2CCN(C(=O)CN3CCN(C)CC3)CC2)[C@]2(C)[C@H](C)CC[C@]3(CCC(=O)[C@H]32)[C@@H](C)[C@@H]1O`, the minimal inhibitory concentration (MIC) against Enterococcus faecium was greater than 32 µg/mL; in the experiment with Enterococcus faecalis, 2 µg/mL (≈ 3.41 µM); against Staphylococcus aureus [1], 0.5 µg/mL (≈ 0.852 µM); against Staphylococcus aureus [2], 0.125 µg/mL (≈ 0.213 µM).
In the same order, the values of `C=C[C@]1(C)C[C@@H](OC(=O)CN2CCN(C(=O)CN3CCN(c4ccccc4Cl)CC3)CC2)[C@]2(C)[C@H](C)CC[C@]3(CCC(=O)[C@H]32)[C@@H](C)[C@@H]1O` are greater than 32 µg/mL, 4 µg/mL (≈ 5.85 µM), 0.5 µg/mL (≈ 0.732 µM) and 0.015 µg/mL (≈ 0.022 µM).
With `C=C[C@]1(C)C[C@@H](OC(=O)CN2CCN(C(=O)CN3CCN(c4ccc(Cl)cc4)CC3)CC2)[C@]2(C)[C@H](C)CC[C@]3(CCC(=O)[C@H]32)[C@@H](C)[C@@H]1O`, the MIC was greater than 32 µg/mL against Enterococcus faecium, 2 µg/mL (≈ 2.93 µM) against Enterococcus faecalis, 0.125 µg/mL (≈ 0.183 µM) with Staphylococcus aureus [1] and 0.015 µg/mL (≈ 0.022 µM) against Staphylococcus aureus [2]. Also, the survival at 40 mg/kg in the experiment with Staphylococcus aureus [3] worked out at 50%.
Take `C=C[C@]1(C)C[C@@H](OC(=O)CN2CCN(C(=O)CN3CCN(c4ccc(OC)cc4)CC3)CC2)[C@]2(C)[C@H](C)CC[C@]3(CCC(=O)[C@H]32)[C@@H](C)[C@@H]1O`: the minimum inhibitory concentration (MIC) was greater than 32 µg/mL against Enterococcus faecium, 2 µg/mL (≈ 2.95 µM) in the experiment with Enterococcus faecalis, 0.5 µg/mL (≈ 0.736 µM) against Staphylococcus aureus [1] and 0.25 µg/mL (≈ 0.368 µM) against Staphylococcus aureus [2].
As for `C=C[C@]1(C)C[C@@H](OC(=O)CN2CCN(C(=O)CN3CCN(c4ccc(C)cc4)CC3)CC2)[C@]2(C)[C@H](C)CC[C@]3(CCC(=O)[C@H]32)[C@@H](C)[C@@H]1O`, the minimum inhibitory concentration (MIC) with Enterococcus faecium was greater than 32 µg/mL; against Enterococcus faecalis it was 2 µg/mL (≈ 3.02 µM); with Staphylococcus aureus [1] it was 0.25 µg/mL (≈ 0.377 µM); with Staphylococcus aureus [2], 0.125 µg/mL (≈ 0.189 µM).
In the case of `C=C[C@]1(C)C[C@@H](OC(=O)CN2CCN(C(=O)CN3CCN(c4ccc([N+](=O)[O-])cc4)CC3)CC2)[C@]2(C)[C@H](C)CC[C@]3(CCC(=O)[C@H]32)[C@@H](C)[C@@H]1O`, the MIC against Enterococcus faecium was greater than 32 µg/mL; against Enterococcus faecalis it was 1 µg/mL (≈ 1.44 µM); against Staphylococcus aureus [1], 0.125 µg/mL (≈ 0.18 µM); against Staphylococcus aureus [2] it was 0.015 µg/mL (≈ 0.0216 µM).
Take `C=C[C@]1(C)C[C@@H](OC(=O)CN2CCN(C(=O)CN3CCN(c4ccccc4)CC3)CC2)[C@]2(C)[C@H](C)CC[C@]3(CCC(=O)[C@H]32)[C@@H](C)[C@@H]1O`: the MIC against Enterococcus faecium was greater than 32 µg/mL; in the experiment with Enterococcus faecalis, 4 µg/mL (≈ 6.16 µM); in the experiment on Staphylococcus aureus [1], 0.25 µg/mL (≈ 0.385 µM); in the experiment on Staphylococcus aureus [2], 0.125 µg/mL (≈ 0.193 µM).
Taken in the same sequence, the figures for `C=C[C@]1(C)C[C@@H](OC(=O)CN2CCN(C(=O)CN3CCN(c4ccccc4C)CC3)CC2)[C@]2(C)[C@H](C)CC[C@]3(CCC(=O)[C@H]32)[C@@H](C)[C@@H]1O` were greater than 32 µg/mL, 2 µg/mL (≈ 3.02 µM), 0.25 µg/mL (≈ 0.377 µM) and 0.0625 µg/mL (≈ 0.0943 µM).
In the same order, the values of `C=C[C@]1(C)C[C@@H](OC(=O)CN2CCNCC2)[C@]2(C)[C@H](C)CC[C@]3(CCC(=O)[C@H]32)[C@@H](C)[C@@H]1O` are greater than 32 µg/mL, 8 µg/mL (≈ 17.9 µM), 2 µg/mL (≈ 4.48 µM) and 1 µg/mL (≈ 2.24 µM).
In the same order, the values of `C=C[C@]1(C)C[C@@H](OC(=O)CN2CCN(C(=O)CN3CCN(c4cccc(O)c4)CC3)CC2)[C@]2(C)[C@H](C)CC[C@]3(CCC(=O)[C@H]32)[C@@H](C)[C@@H]1O` are greater than 32 µg/mL, 2 µg/mL (≈ 3.01 µM), 0.5 µg/mL (≈ 0.752 µM) and 0.25 µg/mL (≈ 0.376 µM).
In the case of `C=C[C@]1(C)C[C@@H](OC(=O)CN2CCN(C(=O)CCl)CC2)[C@]2(C)[C@H](C)CC[C@]3(CCC(=O)[C@H]32)[C@@H](C)[C@@H]1O`, the minimal inhibitory concentration (MIC) in the experiment on Enterococcus faecium, against Enterococcus faecalis, against Staphylococcus aureus [1] and against Staphylococcus aureus [2] was greater than 32 µg/mL in each case.
With `C=C[C@]1(C)C[C@@H](OC(=O)CN2CCN(C(=O)CN3CCN(c4cccc(Cl)c4)CC3)CC2)[C@]2(C)[C@H](C)CC[C@]3(CCC(=O)[C@H]32)[C@@H](C)[C@@H]1O`, the MIC against Enterococcus faecium was greater than 32 µg/mL; against Enterococcus faecalis, 2 µg/mL (≈ 2.93 µM); in the experiment with Staphylococcus aureus [1], 0.25 µg/mL (≈ 0.366 µM); with Staphylococcus aureus [2], 0.03 µg/mL (≈ 0.0439 µM).
Taken in the same sequence, the figures for `C=C[C@]1(C)C[C@@H](OC(=O)CN2CCN(C(=O)CN3CCN(c4cccc(OC)c4)CC3)CC2)[C@]2(C)[C@H](C)CC[C@]3(CCC(=O)[C@H]32)[C@@H](C)[C@@H]1O` were greater than 32 µg/mL, 2 µg/mL (≈ 2.95 µM), 0.25 µg/mL (≈ 0.368 µM) and 0.25 µg/mL (≈ 0.368 µM).
As for `C=C[C@]1(C)C[C@@H](OC(=O)CO)[C@]2(C)[C@H](C)CC[C@]3(CCC(=O)[C@H]32)[C@@H](C)[C@@H]1O` [PLEUROMULIN], the MIC in the experiment with Enterococcus faecium was greater than 32 µg/mL; in the experiment with Enterococcus faecalis, 16 µg/mL (≈ 42.3 µM); in the experiment with Staphylococcus aureus [1], 8 µg/mL (≈ 21.1 µM); with Staphylococcus aureus [2] it was 2 µg/mL (≈ 5.28 µM).
As for `C=C[C@]1(C)C[C@@H](OC(=O)CS[C@@H]2C[C@H]3CC[C@@H](C2)N3C)[C@]2(C)[C@H](C)CC[C@]3(CCC(=O)[C@H]32)[C@@H](C)[C@@H]1O` [RETAPAMULIN], the minimum inhibitory concentration (MIC) against Enterococcus faecium was greater than 32 µg/mL; against Staphylococcus aureus [1], 0.0625 µg/mL (≈ 0.121 µM); against Staphylococcus aureus [2], 0.0625 µg/mL (≈ 0.121 µM).
Turning to `C=C[C@]1(C)C[C@@H](OC(=O)CSCCN(CC)CC)[C@]2(C)[C@H](C)CC[C@]3(CCC(=O)[C@H]32)[C@@H](C)[C@@H]1O` [TIAMULIN], the minimum inhibitory concentration (MIC) was greater than 32 µg/mL with Enterococcus faecium, 2 µg/mL (≈ 4.05 µM) with Enterococcus faecalis, 0.5 µg/mL (≈ 1.01 µM) against Staphylococcus aureus [1] and 0.125 µg/mL (≈ 0.253 µM) in the experiment with Staphylococcus aureus [2]. The survival at 40 mg/kg in the experiment with Staphylococcus aureus [3] is 10%.
Take `C=C[C@]1(C)C[C@@H](OC(=O)CSC(C)(C)CNC(=O)[C@H](N)C(C)C)[C@]2(C)[C@H](C)CC[C@]3(CCC(=O)[C@H]32)[C@@H](C)[C@@H]1O` [VALNEMULIN]: the minimal inhibitory concentration (MIC) against Enterococcus faecium is greater than 32 µg/mL; in the experiment on Enterococcus faecalis, 1 µg/mL (≈ 1.77 µM); against Staphylococcus aureus [1] it was 0.125 µg/mL (≈ 0.221 µM); in the experiment with Staphylococcus aureus [2], 0.03 µg/mL (≈ 0.0531 µM).
